Assay results published in ChEMBL document CHEMBL2040845, “Discovery of novel sulfonated small molecules that inhibit vascular tube formation” (Bioorg Med Chem Lett, 2012).
Calls of active or inactive are those of the source. No cut-off for these calls is given here.

What was measured:
Assay type in all cases: functional
Bos taurus [1] = species: Bos taurus; test: Antiangiogenic activity against BLMVEC grown on RGF-BME assessed as inhibition of tube formation at 100 uM after 16 hrs by calcein staining-based microscopy
Summary of the method: (§1)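 1×10^5 BLMVEC premixed with test compound in MCDB-131 medium, then added to matrigel in duplicate wells. Wells received 100 μM compound. Controls were untreated wells and sulforaphane. Plates were incubated 16 hrs at 37 °C and cells were imaged by microscopy. Inhibition was scored from network morphology: branching and interconnection of tubes versus dispersed cells or short, unconnected tubes.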

Endothelial cell = test: Antiangiogenic activity against BLMVEC grown on RGF-BME assessed as dispersed endothelial cells at 100 uM after 16 hrs by calcein staining-based microscopy; details: Bos taurus; summary of the method: as §1
Bos taurus [2] = species: Bos taurus; test: Antiangiogenic activity against BLMVEC grown on RGF-BME assessed as inhibition of branching at 100 uM after 16 hrs by calcein staining-based microscopy; summary of the method: as §1
Bos taurus [3] = species: Bos taurus; test: Antiangiogenic activity against BLMVEC grown on RGF-BME assessed as formation of small cell clumps at 100 uM after 16 hrs by calcein staining-based microscopy; summary of the method: as §1
Bos taurus [4] = species: Bos taurus; test: Antiangiogenic activity against BLMVEC grown on RGF-BME assessed as inhibition of tube-like network formation at 100 uM after 16 hrs by calcein staining-based microscopy; summary of the method: as §1

Row | Structure (SMILES) | inhibition (Bos taurus [1]) | Activity (Endothelial cell) | inhibition (Bos taurus [2]) | Activity (Bos taurus [3]) | inhibition (Bos taurus [4])
1 | O=c1c(OS(=O)(=O)O)c(-c2ccc(OS(=O)(=O)O)cc2OS(=O)(=O)O)oc2ccc(OS(=O)(=O)O)cc12 | inactive | inactive | inactive | inactive | inactive
2 | CCOC(=O)[C@@H]1Cc2cc(OS(=O)(=O)O)c(OS(=O)(=O)O)cc2CN1C(=O)c1cc(OS(=O)(=O)O)c(OS(=O)(=O)O)c(OS(=O)(=O)O)c1 | inactive | inactive | inactive | inactive | inactive
3 | CCOC(=O)[C@@H]1Cc2cc(OS(=O)(=O)O)c(OS(=O)(=O)O)cc2CN1C(=O)c1ccc(OS(=O)(=O)O)c(OS(=O)(=O)O)c1 | inactive | inactive | inactive | inactive | inactive
4 | O=c1c(OS(=O)(=O)O)c(-c2ccc(OS(=O)(=O)O)c(OS(=O)(=O)O)c2)oc2cc(OS(=O)(=O)O)cc(OS(=O)(=O)O)c12 | inactive | inactive | inactive | inactive | inactive
5 | O=c1c(OS(=O)(=O)O)c(-c2ccc(OS(=O)(=O)O)c(OS(=O)(=O)O)c2)oc2cc(OS(=O)(=O)O)ccc12 | inactive | inactive | inactive | inactive | inactive
6 | C[C@]12CC[C@@H]3c4ccc(OS(=O)(=O)O)cc4CC[C@H]3[C@@H]1CC[C@@H]2O | Active | Active |  | Active | Active
7 | O=C(c1cc(OS(=O)(=O)O)c(OS(=O)(=O)O)c(OS(=O)(=O)O)c1)N1CCc2cc(OS(=O)(=O)O)c(OS(=O)(=O)O)cc2C1 | inactive | inactive | inactive | inactive | inactive
8 | O=C1c2c(cc(OS(=O)(=O)O)cc2OS(=O)(=O)O)O[C@@H](c2ccc(OS(=O)(=O)O)c(OS(=O)(=O)O)c2)[C@H]1OS(=O)(=O)O | inactive | inactive | inactive | inactive | inactive
9 | O=C(c1ccc(OS(=O)(=O)O)c(OS(=O)(=O)O)c1)N1CCc2cc(OS(=O)(=O)O)c(OS(=O)(=O)O)cc2C1 | inactive | inactive | inactive | inactive | inactive
10 | O=C(CCc1ccc(OS(=O)(=O)O)cc1)c1c(OS(=O)(=O)O)cc(OS(=O)(=O)O)cc1OS(=O)(=O)O | Active | Active |  | Active | Active
11 | O=c1cc(-c2ccc(OS(=O)(=O)O)cc2)oc2cc(OS(=O)(=O)O)cc(OS(=O)(=O)O)c12 | Active | Active |  | Active | Active
12 | O=c1c(OS(=O)(=O)O)c(-c2ccccc2OS(=O)(=O)O)oc2ccccc12 | Active | Active |  | Active | Active
13 | O=c1cc(-c2ccc(OS(=O)(=O)O)c(OS(=O)(=O)O)c2)oc2cc(OS(=O)(=O)O)cc(OS(=O)(=O)O)c12 | Active | Active |  | Active | Active
14 | O=C1c2c(cc(OS(=O)(=O)O)cc2OS(=O)(=O)O)O[C@@H](c2ccc(OS(=O)(=O)O)c(OS(=O)(=O)O)c2)[C@@H]1OS(=O)(=O)O | inactive | inactive | inactive | inactive | inactive
